Screens from PubChem BioAssay.
VIM-2 inhibitor: blocks Pseudomonas aeruginosa VIM-2 metallo-beta-lactamase | purified VIM-2, nitrocefin hydrolysis, epi-absorbance fluorescence | inhibition, % at 5.6 µM | 290,000 compounds, 0.89% hits | AID 1527;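 active = inhibition above the mean of all tested compounds plus 3 SD, cutoff set per screening run, cut at about 7.5% in these data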;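 note: red hydrolysis product quenches plate fluorescence so inhibitors raise well fluorescence; 0% = enzyme with DMSO and 100% = DMSO without enzyme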
procasp3 activ: procaspase-3 (human) activation | recombinant procaspase-3 D3A, Ac-DEVD-pNA absorbance 405 nm | 330,000 compounds, 0.11% hits | AID 463141 | activation, % at 8.5 µM;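 active = activation above the mean of all tested compounds plus 3 SD, cut at about 21% in these data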;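 note: 0% = DMSO alone and 100% = DMSO wells spiked with extra 5 µM PC-3 D3A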
Target sequence (P42574 whole entry D9A/D28A/D175A): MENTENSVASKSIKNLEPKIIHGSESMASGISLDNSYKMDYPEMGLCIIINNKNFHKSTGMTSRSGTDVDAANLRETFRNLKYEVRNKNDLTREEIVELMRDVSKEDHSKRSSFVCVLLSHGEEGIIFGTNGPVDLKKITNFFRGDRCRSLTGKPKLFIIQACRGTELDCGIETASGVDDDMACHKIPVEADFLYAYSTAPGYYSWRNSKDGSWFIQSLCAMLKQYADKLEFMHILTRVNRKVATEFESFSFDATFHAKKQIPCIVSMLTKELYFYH
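Assay system – Procaspase-3 D3A mutant · Benchmarks – DMSO low control, extra-enzyme high control · Technique – 405 nm absorbance of p-nitroaniline, reads at 0 and 120 min · Doses – 8.5 µM nominal · Measure – % activation between DMSO and enzyme-spiked controls · Also added – Ac-DEVD-pNA chromogenic peptide substrate · Schedule – 1 h compound preincubation, 2 h substrate hydrolysis at 25 °C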
PolyA inh: inhibitors of polyadenylation in S. cerevisiae; S. cerevisiae SKY197-pL101 polyadenylation reporter, beta-gal luminescence; efflux-impaired pdr1/pdr3 knockout yeast; score 100 = 6 SD above DMSO; activity score, % at 12 µM; 300,000 compounds, 0.02% hits; AID 1875;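 active = lowest replicate activity score at least 50, where 100 means six control SD above control mean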;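 note: yeast exposed to compound for 9 h at 30 °C; higher score means more reporter readthrough which indicates perturbed polyadenylation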
Neddylation inh: inhibitors of human cullin neddylation; P61081+Q13564; TR-FRET cullin neddylation, biochemical; calls only at 25 µM; 360,000 compounds, 0.58% hits; in the data active = inhibition above about 36%
IMP-1 inhibitor: blocks Pseudomonas aeruginosa IMP-1 metallo-beta-lactamase | purified IMP-1, nitrocefin hydrolysis, epi-absorbance fluorescence | inhibition, % at 5.6 µM | 290,000 compounds, 0.45% hits;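 active = inhibition above the mean plus 3 SD of all compounds in the same screening run, cut at about 4.5% in these data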;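 note: 0% = IMP-1 with DMSO and 100% = DMSO wells lacking enzyme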
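System: Purified IMP-1 | Read-out basis: Percent enzyme inhibition | Controls: IMP-1 with DMSO as 0%, enzyme-free DMSO as 100% | Replicates: One well per compound | Doses: 5.6 µM nominal single concentration | Detection: Epi-absorbance fluorescence, 480 nm excitation, 530 nm emission | Incubation: 25 °C, 15 min preincubation, 25 min reaction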
procasp7 counter: counter-screen: procaspase-7 (human) activation. P55210. recombinant procaspase-7, Ac-DEVD-pNA absorbance 405 nm; D23A/D198A/D206A triple mutant, cannot self-cleave; scale: DMSO 0, 5 µM enzyme 100. activation, % at 8.5 µM. 330,000 compounds, 0.093% hits. AID 463210;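 active = percent activation above the screen-wide mean plus 3 SD, cut at about 25% in these data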
Target sequence (P55210 whole entry D23A/D198A/D206A): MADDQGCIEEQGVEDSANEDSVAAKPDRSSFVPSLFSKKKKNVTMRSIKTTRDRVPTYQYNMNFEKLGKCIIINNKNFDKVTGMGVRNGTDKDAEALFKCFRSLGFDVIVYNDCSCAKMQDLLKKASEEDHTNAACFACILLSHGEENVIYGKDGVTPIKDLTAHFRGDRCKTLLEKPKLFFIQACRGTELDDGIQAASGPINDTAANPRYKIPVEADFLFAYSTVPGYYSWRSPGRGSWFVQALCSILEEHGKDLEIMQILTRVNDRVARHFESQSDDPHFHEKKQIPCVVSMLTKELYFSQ
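Assay system: Uncleavable procaspase-7 mutant enzyme; Input: 2 µM procaspase-7 mutant as dispensed; Also added: DEVD-pNA substrate; Medium: Zinc-free HEPES pH 7.4 with 300 mM NaCl, 0.01% Triton X-100; Timing: 1 h compound preincubation, 2 h substrate cleavage, 25 °C; Measured by: Epi-absorbance of released pNA at 405 nm, two timepoints.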
PC3 dual counter: counter-screen for dual procaspase-3/7 activators: human procaspase-3 activation. recombinant PC-3 D3A, Ac-DEVD-pNA absorbance 405 nm; aspartates 9, 28, 175 changed to alanine; 100% = enzyme control. shares compounds with procasp7 counter. 290 tested, under 10 active. activation, % at 8.5 µM. AID 493114;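 active = mean percent activation across triplicates above a set limit taken from the earlier primary procaspase-3 screen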;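 note: 0% = DMSO wells and 100% = DMSO wells with 5 µM added PC-3 D3A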
PC7 dual conf: confirmation of dual procaspase activators: human procaspase-7 activation; shares compounds with procasp7 counter; recombinant procaspase-7, Ac-DEVD-pNA absorbance 405 nm; D23A/D198A/D206A mutant that cannot self-cleave; activation, % at 8.5 µM; 290 tested, under 10 active; AID 493115;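 active = mean activation above a set limit carried over from the earlier primary screen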;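 note: 0% = DMSO only and 100% = DMSO with added 5 µM PC-7 enzyme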
Neddyl conf: cullin neddylation inhibition, confirmation; shares compounds with Neddylation inh; TR-FRET cullin neddylation biochemical assay; calls only at 25 µM; 1,800 compounds, 13% hits; AID 652217; in the data active = inhibition above about 40%;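 note: neddylation substrate is the cullin 1 ring ligase complex with SKP2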
* marks the source's active call; other numbers are inactive results; i = inactive; · = no result given; + = active, no number. Sampled rows, rich in hits. Any-hit rate of the full collection: about 1.7%.

SMILES	VIM-2 inhibitor	procasp3 activ	PolyA inh	Neddylation inh	IMP-1 inhibitor	procasp7 counter	PC3 dual counter	PC7 dual conf	others
COc1ccc(-c2cc(C(F)(F)F)n3nc(C(=O)NCc4ccco4)cc3n2)cc1	3	60*	4	·	-5	42*	-30	-37
CCOC(=O)CN1CC23C=CC(O2)C(C(=O)NCCc2ccccc2)C3C1=O (stereo unspecified)	-3	0	12	i	-5	8	·	·
COc1ccc(Nc2ncc(C(=O)N3CCN(c4ccc(F)cc4)CC3)c3ccccc23)cc1	1	13	-7	·	-1	27*	8	0
O=C(CSc1nnc(-c2ccccc2Cl)o1)Oc1ccc(Br)cc1	3	3	4	i	3	3	·	·
O=C(C1=NN(c2ccccc2)C2C(=O)N(c3ccccc3Cl)C(=O)C12)c1ccccc1 (stereo unspecified)	0	30*	-10	i	-1	48*	45*	34*
N#Cc1c(N)nc2c(c1-c1ccc3c(c1)OCO3)CCc1ccccc1-2	2	16	-36	i	-3	30*	-30	-34
CCc1cc(=O)oc2cc(OCc3nn[nH]n3)ccc12	1	2	2	+	0	0	·	·	Neddyl conf=i
COC(=O)C1=C(C)NC2=C(C(=O)CCC2)C1c1ccsc1 (stereo unspecified)	-3	·	-17	·	-3	·	·	·
CC(C)(C)NC(=O)CON=C1c2ccccc2-c2ccccc21	-4	0	9	i	-1	-6	·	·
COc1ccc(S(=O)(=O)N(CC(=O)O)c2ccccn2)cc1	-3	1	-9	+	-1	2	·	·	Neddyl conf=i
COc1ccccc1C(=O)NCCC(=O)NC1CCCC(C)C1C (stereo unspecified)	·	-4	12	i	·	13	·	·
O=C(c1ccc(F)cc1)C1CCN(C(=O)c2ccc(F)cc2)CC1	1	9	7	i	0	-5	·	·
CN=C1SC(CC(=O)Nc2sc3c(c2C#N)CCCC3)C(=O)N1C (stereo unspecified)	-5	0	-15	i	-3	-4	·	·
Nc1cccc2c1nnn2C1OC(CO)C(O)C(O)C1O (stereo unspecified)	-2	-2	0	i	-2	4	·	·
C[C@@H]1C(c2cccc(Cl)c2)=NN(c2ccc(Br)cc2)[C@H]1C(=O)N1CCOC1=O	·	22*	·	i	·	29*	-30	-36
CSc1ccc(/C=C(\NC(=O)c2ccc(C)cc2)C(=O)Nc2cccc(C)c2)cc1	-3	9	6	+	-2	10	·	·	Neddyl conf=i
COc1ccc2nc(N3C(=O)CNC3=S)sc2c1	-2	-4	23	i	-3	-3	·	·
Cc1ccc2nc3c(cc2c1)c(NC(=O)c1ccco1)nn3CC(C)C	0	52*	-5	·	-3	64*	-29	-34
CC1CC(C)(C)N(C(=O)CN2CCN(C)CC2)c2ccccc21 (stereo unspecified)	0	-1	-12	i	1	3	·	·
O=c1c(-c2nc3ccccc3s2)cccn1Cc1ccc(Cl)cc1	-2	123*	-37	·	-2	90*	-29	-36
Cc1cc(-c2nc3cccnc3s2)ccc1NS(=O)(=O)c1cccs1	-2	17	7	·	-3	26*	-28	-34
Cc1ccc(S(=O)(=O)c2n[nH]n3c2nc(=O)c2ccccc23)cc1	-2	9	0	+	-2	17	·	·	Neddyl conf=i
Cc1cccc(C2=NN(c3ccc(Br)cc3)[C@@H](C(=O)N3CCOC3=O)[C@@H]2c2ccccc2)c1	·	20	·	i	·	32*	-30	-33
N=c1oc2ccc3ccccc3c2cc1-c1nc(-c2ccccc2)cs1	-2	-16	-3	i	-6	-21	·	·
CC(=O)Nc1ccc(C2=NN(c3ccccc3)C(c3cccs3)C2)cc1 (stereo unspecified)	-3	157*	-23	·	0	126*	-31	-35
SMILES	VIM-2 inhibitor	procasp3 activ	PolyA inh	Neddylation inh	IMP-1 inhibitor	procasp7 counter	PC3 dual counter	PC7 dual conf	others
CN(C)c1ccc(-c2nn3c(-c4ccccc4Cl)nnc3s2)cc1	-2	-3	-12	·	-2	34*	-29	-35
OCC1CCCCN1CCNCc1cn[nH]c1-c1cccc2ccccc12 (stereo unspecified)	-1	-8	-8	i	-3	-1	·	·
CCOc1ccc(NC(=O)NCc2ccco2)cc1	-1	4	19	i	-2	4	·	·
Cc1ccc(Cn2c(=O)c3cccnc3n(CC(=O)Nc3cccc(C(F)(F)F)c3)c2=O)cc1	-1	1	-7	i	-5	42*	-1	-1
Cc1ccc(C(=O)N/C(=C/c2ccc(Cl)cc2)C(=O)Nc2cccc(C(=O)O)c2)cc1	-1	1	0	i	-2	-10	·	·
COc1ccccc1C(=O)NC(=O)CSc1nnc2ccccn12	·	-7	·	+	·	6	·	·	Neddyl conf=i
O=C(NCCN1CCCC1)C1CCC(=O)N(CCCN2CCOCC2)C1 (stereo unspecified)	0	0	-8	i	-2	45*	1	0
O=c1[nH]c(-c2ccccc2)nc2sc(-c3ccccc3)cc12	-2	29*	-24	·	-2	26*	-29	-35
O=C(COc1cc2oc(=O)c3c(c2cc1Cl)CCC3)Nc1ccccn1	6	6	7	i	-1	3	·	·
COc1ccccc1N1C(=O)C2C(C(=O)c3ccccc3)=NN(c3ccccc3)C2C1=O (stereo unspecified)	-2	20	-3	i	-3	33*	26*	18
CC(=O)N(C(C)=O)N1C(=O)C2C3c4ccccc4C(c4ccccc43)C2C1=O (stereo unspecified)	0	-7	17	i	-4	8	·	·
COc1ccc2c(c1)c1nc3n(c(=O)c1n2CC(=O)Nc1ccccc1)CCCS3	1	1	-5	i	-1	4	·	·
O=C(C1=NN(c2ccccc2)C2C(=O)N(c3ccccc3)C(=O)C12)c1ccccc1 (stereo unspecified)	-1	26*	-11	i	-3	41*	40*	27*
Nc1nc2ccccc2nc1N	-3	-5	2	+	-4	12	·	·	Neddyl conf=+
Brc1ccc(-c2cn3c(n2)CCc2ccc4cccnc4c2-3)cc1	1	-7	-20	i	1	-12	·	·
